The record followed here is PubChem BioAssay.

A number with no mark means an inactive call. Records with an inconclusive call do not appear. Activity calls are given as the source filed them.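 The calls were made as follows, unless noted: active = viability increase at or above a cutoff of the median across tested compounds plus 3 SD (cut at about 8.5% in these data, passing the limit was not always enough); inconclusive = some gains above the cutoff, reason not given; inactive = the rest.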

Experiment [1] can be described thus: OD615 S. cerevisiae growth inhibition, permissive medium, pilot counter-assay, permissive growth control for S. cerevisiae lifespan shortening project (AID 705;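 active = growth inhibition above 25% in both replicates, a cutoff set 3 SD above the mean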). Conditions: OD615, 24 h, at 10 µM, active compounds read high. An outline of the steps: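 Timing: 24 h exposure, 30 °C / Material: Saccharomyces cerevisiae strain carrying genetically modified DeaD replicative-lifespan system / Signal: OD at 615 nm / Compound: 10 µM single dose, 0.25% DMSO / Medium: SC raffinose/galactose permissive medium / Evaluation: reduction in yeast growth (OD615)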

A short description of experiment [2]: Restrictive medium S. cerevisiae growth inhibition, OD615, pilot screen of yeast lifespan reduction project, restrictive growth control (AID 706;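 active = growth inhibition above a set limit, 3 SD over mean compound inhibition, in both replicates, cut at about 43% in these data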;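 also: modified DeaD lifespan yeast strain shifted to restrictive glucose medium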). The following applies: OD615, 48 h, at 10 µM, active compounds read high. Summed up: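 System: Engineered S. cerevisiae DeaD strain | Detection: OD615 | Buffer or medium: CSMM-D glucose medium | Doses: 10 µM compound, 0.25% DMSO | Timing: 4 h pre-growth plus 48 h compound exposure, 30 °C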

Experiment [3] can be described thus: viability gain of MRP-1-high H69AR cells under doxorubicin, pilot screen, MRP-1 activator project, CellTiter-Glo, duplicate (AID 807).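 Also: compound pretreatment 18-22 h then 72 h combined with doxorubicin; 0% = doxorubicin alone and 100% = vehicle without doxorubicin.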 Conditions: H69AR viability with doxorubicin, CellTiter-Glo luminescence; at 10 µM; active compounds read high. (In general: Cellular ATP, detected with luciferase, serves as a proxy for viable cell number.)
The nature of experiment [4]: growth suppression of beta-catenin knockout HCT116, pilot screen, human colon tumor cells (AID 823;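 active = cell viability at or below a set limit in both duplicate runs, the limit being the all-compound median minus 4 SD, cut at about 23% in these data, passing the limit was not always enough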;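 also: 0% = wells killed by 20 µM Hyamine and 100% = untreated DMSO cell wells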). The following applies: CellTiter-Glo, 60 h, at 10 µM, active compounds read low.
A short description of experiment [5]: growth suppression of PTEN-deleted HCT116, pilot screen, cell-based, HCT116 clonal line, CellTiter-Glo (AID 824;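 active = viability at or below 27.92% in each of two runs, the all-compound median minus 4 SD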;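 also: 0% = 20 µM Hyamine control and 100% = vehicle cell control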). The following applies: 60 h, at 10 µM, active compounds read low.
The nature of experiment [6]: inhibitors of the yeast RAM network, pilot screen, dse1pr::URA3 reporter, 5-FOA selection (AID 869;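 active = inhibition over a set limit, the all-compound mean plus 3 SD, in both replicate runs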;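 also: 0% = DMSO wells with no growth and 100% = 10 µM 1-NA-PP1 with full growth; RAM network block rescues cells from 5-FOA so hits raise OD615 growth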). Conditions: S. cerevisiae dse1pr::URA3 5-FOA growth, OD615, 2 d; at 10 µM; active compounds read high; strain carries analog-sensitive mutant Cbk1 kinase.
Experiment [7] is described as follows: RAM signaling pathway blockade in yeast – S. cerevisiae, Pdr1DBD-CYC8 efflux-inhibited sensitized strain, primary screen (AID 1298;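 active = RAM network inhibition above 8.4% in each of two replicates, 3 SD over the compound average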;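 also: 0% = DMSO untreated cells without growth and 100% = 10 µM 1-NA-PP1 full growth; higher means more yeast growth rescued from 5-FOA killing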). Conditions: S. cerevisiae cbk1-as DSE1-URA3 strain, 5-FOA growth OD615, 2 d; at 50 µM; active compounds read high.

As a reminder, the viability is a read-out of living cells in per cent, often relative to untreated cells. In general, inhibition refers to the change of the read-out against control, counted positive when it falls. In the case of `NC(=O)C1(N2CCCCC2)CCN(C(=O)CCCn2c(=O)[nH]c3ccsc3c2=O)CC1`, the figures for the growth inhibition in experiment [1] and in experiment [2] were -6.16% and 2.1%, respectively. Moreover, the viability increase in experiment [3] was -1.61%. Also, the figures for the viability in experiment [4] and in experiment [5] were 93.5% and 91.6%, respectively. The inhibition in experiment [6] was 1.89%. Also, the RAM network inhibition in experiment [7] is 0.48%.
As for `CC(O)Cc1nsc(NC(=O)c2cccs2)n1` (stereo not drawn), the growth inhibition in experiment [1] was -11.4%; in experiment [2] it was -8.99%. The viability increase in experiment [3] is -0.55%. Also, the results for the viability in experiment [4] and in experiment [5] were 104% and 100%, respectively. The inhibition in experiment [6] is 0.84%. For the same compound, the RAM network inhibition in experiment [7] was 0.26%.
Turning to `Cn1c2c(c(=O)n(C)c1=O)C1c3ccccc3OCC1C(C)(C)O2` (stereo not drawn), the growth inhibition is -15.4% in experiment [1] and -19.5% in experiment [2]. Further, the viability increase in experiment [3] is -2.46%. Also, the viability in experiment [4] is 98.7%; in experiment [5], 96.1%. For the same compound, in experiment [6], the inhibition was -0.05%. Also, the RAM network inhibition in experiment [7] was 0.68%.
Regarding `COc1ccc(C2C(C(=O)NCc3cccnc3)c3ccccc3C(=O)N2C)cc1OC` (stereo not drawn), the growth inhibition in experiment [1] is -16.2%; in experiment [2] it was -13.9%. For the same compound, the viability increase in experiment [3] was -0.88%. Also, the viability was 101% in experiment [4] and 96.6% in experiment [5]. For the same compound, the inhibition in experiment [6] was 1.71%. Moreover, the RAM network inhibition in experiment [7] is -0.99%.
`CCCCNC(=O)c1cc2c(-c3ccc(Cl)cc3)nn(C)c2s1`: the growth inhibition in experiment [1] is 3.71%; in experiment [2], 6.75%. In addition, in experiment [3], the viability increase is -5.53%. Moreover, the viability in experiment [4] is 89.9%; in experiment [5], 88.7%. The inhibition in experiment [6] is 3.1%. For the same compound, the RAM network inhibition in experiment [7] was 4.05%.
Regarding `Cc1ccc(Nc2cc(C)nc3nc(C)nn23)c(C)c1`, the figures for the growth inhibition in experiment [1] and in experiment [2] were -9.53% and 8.84%, respectively. Also, the viability increase in experiment [3] was -3.9%. Further, the values for the viability in experiment [4] and in experiment [5] were 95.1% and 96.9%, respectively. Also, the inhibition in experiment [6] is -0.02%. For the same compound, the RAM network inhibition in experiment [7] is -0.78%.
In the case of `COc1ccc(CC(=O)Nc2cc(=O)n(C)c(=O)n2C)cc1`, the growth inhibition was -5.75% in experiment [1] and -4.35% in experiment [2]. For the same compound, the viability increase in experiment [3] was 0.44%. The figures for the viability in experiment [4] and in experiment [5] were 102% and 91%, respectively. Also, the inhibition in experiment [6] was 1.85%. The RAM network inhibition in experiment [7] is -2.12%.
`O=C(NCC1COc2ccccc2O1)C1CCCN(S(=O)(=O)c2cccc3cccnc23)C1` (stereo not drawn): the growth inhibition in experiment [1] was -2.58%; in experiment [2], -19.5%. For the same compound, the viability increase in experiment [3] was 0.43%. The viability in experiment [4] was 71.8%; in experiment [5], 72.9%. Besides, the inhibition in experiment [6] is 2.7%. Moreover, in experiment [7], the RAM network inhibition was 3.24%.
For the compound `O=C1CN(C(=O)COc2ccccc2)CCN1`, the growth inhibition in experiment [1] was -14.3%; in experiment [2], -15.5%. In addition, the viability increase in experiment [3] was -1.4%. The viability in experiment [4] is 99.3%; in experiment [5], 96.8%. Moreover, the inhibition in experiment [6] was 1.35%. In experiment [7], the RAM network inhibition is -0.43%.
As for `Cc1cc(C)nc(SCC(=O)OCN2C(=O)c3ccccc3C2=O)n1`, the results for the growth inhibition in experiment [1] and in experiment [2] were -19.7% and -18.3%, respectively. For the same compound, the viability increase in experiment [3] is -1.63%. Further, the viability in experiment [4] and in experiment [5] was 91.6% throughout. In addition, the inhibition in experiment [6] is 0.15%. Further, the RAM network inhibition in experiment [7] was 3.15%.
As to `Cc1cccc(-n2ncc3c(NC(C)C)ncnc32)c1`, the figures for the growth inhibition in experiment [1] and in experiment [2] were 5.47% and 3.18%, respectively. Also, in experiment [3], the viability increase was -0.3%. For the same compound, the viability is 101% in experiment [4] and 84.3% in experiment [5]. Further, the inhibition in experiment [6] was 0.87%. Further, the RAM network inhibition in experiment [7] was -0.57%.
On to `CCOC(=O)N1CCN(c2nc(C)cc(C(F)(F)F)n2)CC1`, for which the growth inhibition in experiment [1] was 1.86%; in experiment [2], -23.3%. In addition, the viability increase in experiment [3] was 2.84%. In addition, the viability in experiment [4] was 102%; in experiment [5], 96.5%. Further, the inhibition in experiment [6] is 2.92%. Besides, the RAM network inhibition in experiment [7] is 2.23%.
Consider `O=C(c1cnn(-c2ccccc2)c1-n1cccc1)N1CCN(C2CCCCC2)CC1`, for which the growth inhibition is -1.61% in experiment [1] and 5.93% in experiment [2]. Also, in experiment [3], the viability increase was -3.1%. Further, the viability in experiment [4] is 94%; in experiment [5], 93.4%. Further, the inhibition in experiment [6] was 1.35%. Also, in experiment [7], the RAM network inhibition was 2.87%.
In the case of `Cn1c(=O)c2c(nc(CN3CCN(Cc4ccccc4)CC3)n2Cc2ccc(Cl)cc2)n(C)c1=O`, the growth inhibition in experiment [1] was -2.47%; in experiment [2], -13.5%. Besides, the viability increase in experiment [3] is -6.52%. Besides, the viability is 8.81% (active) in experiment [4] and 10.3% (active) in experiment [5]. Further, the inhibition in experiment [6] is 1.27%. Moreover, the RAM network inhibition in experiment [7] is 2.33%.
`O=C(O)c1cccc2c1C(=O)N(C1CCCCC1)C2`: the growth inhibition in experiment [1] is -18.8%; in experiment [2] it was -5.79%. The viability increase in experiment [3] is -1.27%. In addition, the results for the viability in experiment [4] and in experiment [5] were 104% and 98.3%, respectively. Further, the inhibition in experiment [6] is 1.97%. In addition, the RAM network inhibition in experiment [7] was 6.19%.
On to `CC1CCN(CC(=O)N2c3ccccc3CCc3ccccc32)CC1`, for which the growth inhibition in experiment [1] is -14.5%; in experiment [2], -19.2%. Besides, the viability increase in experiment [3] was -1.57%. The viability in experiment [4] was 87.5%; in experiment [5] it was 90%. In addition, the inhibition in experiment [6] was 4.08%. In addition, the RAM network inhibition in experiment [7] was 4.24%.
Consider `Cn1cccc1Cc1nnc(SCC(=O)NCc2ccccc2)n1-c1ccc(F)cc1`, for which the growth inhibition in experiment [1] was -3.32%; in experiment [2], 0.42%. Moreover, in experiment [3], the viability increase is -3.08%. Further, the viability in experiment [4] is 90.8%; in experiment [5] it was 89.8%. For the same compound, the inhibition in experiment [6] is 2.85%. Moreover, the RAM network inhibition in experiment [7] is 2.8%.
As for `Cc1ccc2c(c1)c(C)c(C)n2CC(O)CN1CCCCC1C` (stereo not drawn), the growth inhibition in experiment [1] was -9.72%; in experiment [2] it was -9.14%. In addition, the viability increase in experiment [3] is -4.02%. Also, the figures for the viability in experiment [4] and in experiment [5] were 72.2% and 79.6%, respectively. The inhibition in experiment [6] is 0.91%. For the same compound, the RAM network inhibition in experiment [7] is 2.28%.
On to `O=S(=O)(NC1CCCCC1)c1ccc(Br)cc1`, for which the growth inhibition in experiment [1] was 2.22%; in experiment [2] it was 1.47%. Besides, the viability increase in experiment [3] was -2.36%. The viability is 89.3% in experiment [4] and 89.8% in experiment [5]. Moreover, in experiment [6], the inhibition is 0.065%. In experiment [7], the RAM network inhibition is 2.96%.
With `CCOC(=O)N1CCN(CC(O)c2ccc3cc[nH]c3c2)CC1` (stereo not drawn), the growth inhibition in experiment [1] is -10.8%; in experiment [2] it was -0.09%. For the same compound, the viability increase in experiment [3] is -3.2%. The viability in experiment [4] was 88.8%; in experiment [5] it was 88.4%. Also, in experiment [6], the inhibition was 1.44%. The RAM network inhibition in experiment [7] was 1.94%.
Turning to `COc1ccc(S(=O)(=O)N2CCN(Cc3c[nH]c4ccccc34)CC2)cc1`, the growth inhibition in experiment [1] was -13.2%; in experiment [2], -14.2%. Besides, in experiment [3], the viability increase is -4.53%. The viability was 80.7% in experiment [4] and 89.6% in experiment [5]. The inhibition in experiment [6] was 2.11%. Besides, the RAM network inhibition in experiment [7] is 4.82%.
Take `COc1ccc(OC)c2sc(NC(=O)C3COc4ccccc4O3)nc12` (stereo not drawn): the growth inhibition is -19.7% in experiment [1] and -10.6% in experiment [2]. In experiment [3], the viability increase is -3.63%. Moreover, the viability in experiment [4] was 101%; in experiment [5] it was 95.6%. Also, in experiment [6], the inhibition is -0.125%. In addition, the RAM network inhibition in experiment [7] was 2.87%.
For `CC(=O)C1C(c2ccc(Cl)cc2)NC(=O)NC1(O)C(F)(F)F` (stereo not drawn), the growth inhibition was -9.25% in experiment [1] and -12% in experiment [2]. Further, the viability increase in experiment [3] is -0.16%. Moreover, the viability in experiment [4] was 103%; in experiment [5], 101%. The inhibition in experiment [6] is 0.825%. Also, in experiment [7], the RAM network inhibition is 3.45%.
As to `O=C1N=C(N2CCOCC2)SC1=C1CCCCC1`, the growth inhibition in experiment [1] was -8.5%; in experiment [2] it was -2.34%. Moreover, in experiment [3], the viability increase is -2.09%. Further, the viability in experiment [4] is 98%; in experiment [5], 97.1%. For the same compound, in experiment [6], the inhibition is 1.17%. Besides, the RAM network inhibition in experiment [7] was 1.84%.
